From ChEMBL document CHEMBL3244308, “Potential antitumor agents. 22. Latentiated congeners of the 4'-(9-acridinylamino)methanesulfonanilides” (J Med Chem, 1977)

How the values were obtained:
L1210 [1] = experiment: Antitumor activity against mouse L1210 cells intraperitoneally xenografted in ip dosed C3H/DBA2 F1 hybrid mouse assessed as increase in host lifespan administered daily for 5 days starting 24 hrs post-tumor implantation; assay type: functional
How it was run: (§1)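 10⁵ L1210 cells implanted ip into 18.5-22.5-g C3H/DBA2 F1 mice. Daily ip treatment for 5 days from 24 h after implant, as water-soluble salts (methanesulfonate or hydrochloride) or as homogenized suspensions in aqueous methylcellulose. Groups of six mice. Read-out is increase in life span (T/C% − 100) at the optimum dose (maximal life-span increase, mg/kg/day); 50-day survivors counted.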

Mus musculus = experiment: Toxicity in ip dosed mouse assessed as optimum dose that providing maximum increase in life span administered qd for 1 to 5 days; assay type: organism-based; details: in vivo
How it was run: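 Mice were C3H/DBA2 F1 hybrids weighing 18.5-22.5 g. L1210 cells (10^5) were implanted ip or sc above the right axilla. Daily ip treatment began 24 h later and continued for 5 days (dq 1-5), given in water or as a homogenized suspension in aqueous methylcellulose. The optimum dose (mg/kg/day) is the one giving maximum life-span increase (T/C% - 100). Groups were six mice; 50-day survivors were counted.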

L1210 [2] = experiment: Antitumor activity against mouse L1210 cells subcutaneously xenografted in ip dosed C3H/DBA2 F1 hybrid mouse assessed as increase in host lifespan administered daily for 5 days starting 24 hrs post-tumor implantation; assay type: functional
How it was run: as §1, with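 “implanted sc above the right axilla” for “implanted ip”, “ip dosing” for “ip treatment”, “salts” for “salts (methanesulfonate or hydrochloride)”, “mice. Increase” for “mice. Read-out is increase”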

[3] = Lipophilic-hydrophilic balance, Rm of the compound by reversed-phase partition chromatography; assay type: physicochemical

Row | SMILES | ILS (L1210 [1]) | Activity (Mus musculus) | ILS (L1210 [2]) | Rm [3]
1 | CCCCCCCCCCCCCCCCCC(=O)N(c1ccc(Nc2c3ccccc3nc3cc(NC(C)=O)ccc23)cc1)S(C)(=O)=O | 68% | 450 mg/kg | 39% | 0.87
2 | CCCC(=O)N(c1ccc(Nc2c3ccccc3nc3c(C)cccc23)c(OC)c1)S(C)(=O)=O | 52% | 75 mg/kg |  | 0.53
3 | CCC(=O)N(c1ccc(Nc2c3ccccc3nc3c(C)cccc23)c(OC)c1)S(C)(=O)=O | 31% | 25 mg/kg |  | 0.37
4 | COc1cc(N(C(C)=O)S(C)(=O)=O)ccc1Nc1c2ccccc2nc2c(C)cccc12 | 38% | 7.5 mg/kg |  | 0.24
5 | CCCC(=O)N(c1ccc(Nc2c3ccccc3nc3cc([N+](=O)[O-])ccc23)cc1)S(C)(=O)=O | 52% | 50 mg/kg |  | 0.27
6 | CCN(CC)/N=N/c1ccc2c(Nc3ccc(NS(C)(=O)=O)cc3)c3ccccc3nc2c1 |  |  |  | 0.49
7 | CS(=O)(=O)Nc1ccc(Nc2c3ccccc3nc3cc([N+](=O)[O-])ccc23)cc1 | 123% | 25 mg/kg | 43% | -0.07
8 | COc1cc(NS(C)(=O)=O)ccc1Nc1c2ccccc2nc2c(C)cccc12 | 111% | 6 mg/kg | 47% | 0.11
9 | CCCCC(=O)N(c1ccc(Nc2c3ccccc3nc3c(C)cccc23)c(OC)c1)S(C)(=O)=O | 50% | 250 mg/kg |  | 0.66
10 | CCCCCC(=O)N(c1ccc(Nc2c3ccccc3nc3c(C)cccc23)c(OC)c1)S(C)(=O)=O | 39% | 66 mg/kg |  | 0.79
11 | CC(=O)Nc1ccc2c(Nc3ccc(N(C(C)=O)S(C)(=O)=O)cc3)c3ccccc3nc2c1.Cl | 118% | 28 mg/kg | 43% | -0.19
12 | CCC(=O)N(c1ccc(Nc2c3ccccc3nc3cc(NC(C)=O)ccc23)cc1)S(C)(=O)=O.Cl | 135% | 40 mg/kg | 88% | 0
13 | CCC(=O)N(c1ccc(Nc2c3ccccc3nc3ccccc23)cc1)S(C)(=O)=O.Cl | 88% | 300 mg/kg | 56% | 0.07
14 | CCCC(=O)N(c1ccc(Nc2c3ccccc3nc3ccccc23)cc1)S(C)(=O)=O.Cl | 31% | 400 mg/kg |  | 0.28
15 | CCCCC(=O)N(c1ccc(Nc2c3ccccc3nc3ccccc23)cc1)S(C)(=O)=O.Cl | 68% | 400 mg/kg | 28% | 0.34
16 | CCCCCC(=O)N(c1ccc(Nc2c3ccccc3nc3ccccc23)cc1)S(C)(=O)=O.Cl | 41% | 150 mg/kg |  | 0.45
17 | Br.CCCCCCC(=O)N(c1ccc(Nc2c3ccccc3nc3ccccc23)cc1)S(C)(=O)=O | 61% | 150 mg/kg | 27% | 0.54
18 | CCCCCCCC(=O)N(c1ccc(Nc2c3ccccc3nc3ccccc23)cc1)S(C)(=O)=O.Cl | 41% | 400 mg/kg |  | 0.68
19 | CCCCCCCCC(=O)N(c1ccc(Nc2c3ccccc3nc3ccccc23)cc1)S(C)(=O)=O.Cl | 31% | 400 mg/kg |  | 0.74
20 | COc1cc(N(C(C)=O)S(C)(=O)=O)ccc1Nc1c2ccccc2nc2ccccc12.Cl | 70% | 6 mg/kg | 33% | 0.05
21 | CCOC(=O)CCC(=O)N(c1ccc(Nc2c3ccccc3nc3c(C)cccc23)c(OC)c1)S(C)(=O)=O | 43% | 18 mg/kg |  | 0.62
22 | CCCC(=O)N(c1ccc(Nc2c3ccccc3nc3cc(NC(C)=O)ccc23)cc1)S(C)(=O)=O.Cl | 98% | 50 mg/kg | 62% | 0.22
23 | CCCCC(=O)N(c1ccc(Nc2c3ccccc3nc3cc(NC(C)=O)ccc23)cc1)S(C)(=O)=O.Cl | 89% | 80 mg/kg | 63% | 0.36
24 | CCCCCC(=O)N(c1ccc(Nc2c3ccccc3nc3cc(NC(C)=O)ccc23)cc1)S(C)(=O)=O.Cl | 81% | 42 mg/kg | 43% | 0.51

Row | SMILES | ILS (L1210 [1]) | Activity (Mus musculus) | ILS (L1210 [2]) | Rm [3]
25 | Br.CCCCCCC(=O)N(c1ccc(Nc2c3ccccc3nc3cc(NC(C)=O)ccc23)cc1)S(C)(=O)=O | 71% | 14 mg/kg | 47% | 0.63
26 | Br.CCCCCCCC(=O)N(c1ccc(Nc2c3ccccc3nc3cc(NC(C)=O)ccc23)cc1)S(C)(=O)=O | 83% | 22 mg/kg | 45% | 0.69
27 | Br.CCCCCCCCC(=O)N(c1ccc(Nc2c3ccccc3nc3cc(NC(C)=O)ccc23)cc1)S(C)(=O)=O | 143% | 45 mg/kg | 83% | 0.72
28 | Br.CCCCCCCCCC(=O)N(c1ccc(Nc2c3ccccc3nc3cc(NC(C)=O)ccc23)cc1)S(C)(=O)=O | 98% | 50 mg/kg | 65% | 0.76
29 | Br.CCCCCCCCCCC(=O)N(c1ccc(Nc2c3ccccc3nc3cc(NC(C)=O)ccc23)cc1)S(C)(=O)=O | 64% | 30 mg/kg | 39% | 0.79
30 | Br.CCCCCCCCCCCC(=O)N(c1ccc(Nc2c3ccccc3nc3cc(NC(C)=O)ccc23)cc1)S(C)(=O)=O | 72% | 30 mg/kg | 41% | 0.81
31 | CC(=O)Nc1ccc2c(Nc3ccc(N(C(=O)C(C)C)S(C)(=O)=O)cc3)c3ccccc3nc2c1.Cl | 93% | 50 mg/kg | 57% | 0.29
32 | CCC(C)C(=O)N(c1ccc(Nc2c3ccccc3nc3cc(NC(C)=O)ccc23)cc1)S(C)(=O)=O.Cl (stereo not drawn) | 68% | 50 mg/kg | 31% | 0.38
33 | CC(C)(C)C(=O)N(c1ccc(Nc2c3ccccc3nc3ccccc23)cc1)S(C)(=O)=O.Cl | 47% | 250 mg/kg |  | 0.31
34 | COC(=O)N(c1ccc(Nc2c3ccccc3nc3ccccc23)cc1)S(C)(=O)=O.Cl | 67% | 250 mg/kg | 36% | 0.07
35 | CC(=O)N(c1ccc(Nc2c3ccccc3nc3cc(N)ccc23)cc1)S(C)(=O)=O.Cl | 74% | 2 mg/kg |  | -0.22
36 | Br.CCC(=O)N(c1ccc(Nc2c3ccccc3nc3cc(N)ccc23)cc1)S(C)(=O)=O | 49% | 2 mg/kg |  | -0.04
37 | CCCC(=O)N(c1ccc(Nc2c3ccccc3nc3cc(N)ccc23)cc1)S(C)(=O)=O.Cl | 53% | 1 mg/kg |  | 0.13
38 | CCCCC(=O)N(c1ccc(Nc2c3ccccc3nc3cc(N)ccc23)cc1)S(C)(=O)=O.Cl | 61% | 1 mg/kg |  | 0.31
39 | CCCCCC(=O)N(c1ccc(Nc2c3ccccc3nc3cc(N)ccc23)cc1)S(C)(=O)=O.Cl | 46% | 2 mg/kg |  | 0.43
40 | CCCCCCC(=O)N(c1ccc(Nc2c3ccccc3nc3cc(N)ccc23)cc1)S(C)(=O)=O.Cl | 31% | 2 mg/kg |  | 0.51
41 | CCCCCCCC(=O)N(c1ccc(Nc2c3ccccc3nc3cc(N)ccc23)cc1)S(C)(=O)=O.Cl | 119% | 2.5 mg/kg |  | 0.57
42 | CCCCCCCCC(=O)N(c1ccc(Nc2c3ccccc3nc3cc(N)ccc23)cc1)S(C)(=O)=O.Cl | 64% | 2.5 mg/kg |  | 0.59
43 | CCOC(=O)CCC(=O)N(c1ccc(Nc2c3ccccc3nc3c(C)cccc23)c(OC)c1)S(C)(=O)=O.CS(=O)(=O)O | 40% | 13.3 mg/kg |  | 
44 | CCN(CC)/N=N/c1ccc2c(Nc3ccc(NS(C)(=O)=O)cc3)c3ccccc3nc2c1.CS(=O)(=O)O | 96% | 25 mg/kg | 28% | 
45 | CCCOC(=O)CCC(=O)N(c1ccc(Nc2c3ccccc3nc3c(C)cccc23)c(OC)c1)S(C)(=O)=O |  | 75 mg/kg |  | 0.75
46 | CC(=O)Nc1ccc2c(Nc3ccc(NS(C)(=O)=O)cc3)c3ccccc3nc2c1 | 114% | 13 mg/kg | 33% | -0.12
47 | CS(=O)(=O)Nc1ccc(Nc2c3ccccc3nc3cc(N)ccc23)cc1 | 81% | 2.5 mg/kg |  | -0.17
48 | CS(=O)(=O)Nc1ccc(Nc2c3ccccc3nc3ccccc23)cc1 | 107% | 45 mg/kg | 28% | 0
